What was measured:
IGROV-1 [1] = assay: Concentration of compound required for inhibition of (IGROV-1) human ovarian carcinoma cell growth by 50%; assay type: functional, cell-based
In short: (§1)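 Ovarian carcinoma cells in log-phase growth seeded in duplicate; drug added 24 h after seeding, cells harvested after 72 h of exposure and counted with a cell counter. IC50 = concentration giving 50% fewer cells than untreated control. Where SD is reported, mean of three independent experiments.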

NB-4 = assay: Concentration of compound required for inhibition of (NB4) human promyelocytic leukemia cell growth by 50%; assay type: functional, cell-based
In short: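 Leukemia cells exposed to drug for 24 h; growth inhibition assessed by cell counting at 72 h. IC50 = concentration reducing cell number 50% versus untreated control. Where SD is given, mean of three independent experiments.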

[2] = Concentration of compound required for inhibition of (IGROV-1/Pt1) human cisplatin resistant ovarian carcinoma cell growth by 50%; assay type: functional; in short: as §1
[3] = Effective concentration against retinoic acid receptor gamma in COS-7 cells co-expressing DR5-tk-CAT reporter; value range (0.1-0.3); assay type: cell-based
In short: (§2)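 COS-7 cells transfected with the relevant RAR isoform (alpha, beta or gamma) plus a DR5-tk-CAT reporter. 24 h post-transfection, cells treated 24 h with increasing compound concentrations. CAT activity measured in cell extracts, normalized to a beta-galactosidase transfection control.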

[4] = target: T1, Retinoic acid receptor beta (Homo sapiens, UniProt P10826); assay: Effective concentration against retinoic acid receptor beta in COS-7 cells co-expressing DR5-tk-CAT reporter; value range (0.1-0.3); assay type: cell-based
T1 sequence (P10826 whole entry): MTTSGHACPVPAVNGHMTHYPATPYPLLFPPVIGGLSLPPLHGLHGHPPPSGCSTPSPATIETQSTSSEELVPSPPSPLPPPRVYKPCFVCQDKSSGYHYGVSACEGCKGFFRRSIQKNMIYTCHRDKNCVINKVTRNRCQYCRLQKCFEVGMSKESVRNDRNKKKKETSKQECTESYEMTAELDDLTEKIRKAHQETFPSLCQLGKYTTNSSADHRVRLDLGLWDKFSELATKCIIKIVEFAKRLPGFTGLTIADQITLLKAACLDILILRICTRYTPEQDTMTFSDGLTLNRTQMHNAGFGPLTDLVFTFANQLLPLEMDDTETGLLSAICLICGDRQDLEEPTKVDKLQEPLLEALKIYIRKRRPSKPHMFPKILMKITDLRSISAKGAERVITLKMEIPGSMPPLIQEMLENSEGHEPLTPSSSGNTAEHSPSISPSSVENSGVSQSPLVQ

[5] = Effective concentration against retinoic acid receptor alpha in COS-7 cells co-expressing DR5-tk-CAT reporter; value range (0.1-0.4); assay type: cell-based; in short: as §2
IGROV-1 [6] = assay: Percent level of apoptosis induced by 72 hr of exposure with IC80 in (IGROV-1) human ovarian carcinoma cells; assay type: functional
[7] = Percent level of apoptosis induced by 72 hr of exposure with IC80 in (IGROV-1/Pt1) human cisplatin resistant ovarian carcinoma cells; assay type: functional
[8] = target: T1, Retinoic acid receptor beta; assay: Effective concentration against retinoic acid receptor beta in COS-7 cells co-expressing DR5-tk-CAT reporter; assay type: cell-based; in short: as §2
[9] = Effective concentration against retinoic acid receptor alpha in COS-7 cells co-expressing DR5-tk-CAT reporter; assay type: cell-based; in short: as §2
[10] = Effective concentration against retinoic acid receptor gamma in COS-7 cells co-expressing DR5-tk-CAT reporter; assay type: cell-based; in short: as §2
[11] = Effective concentration against retinoic acid receptor gamma in COS-7 cells co-expressing DR5-tk-CAT reporter; value range (0.6-1.5); assay type: cell-based; in short: as §2
[12] = Effective concentration against retinoic acid receptor alpha in COS-7 cells co-expressing DR5-tk-CAT reporter; value range (5.6-59.1); assay type: cell-based; in short: as §2
[13] = target: T1, Retinoic acid receptor beta; assay: Effective concentration against retinoic acid receptor beta in COS-7 cells co-expressing DR5-tk-CAT reporter; value range (7.5-41.1); assay type: cell-based; in short: as §2
[14] = Effective concentration against retinoic acid receptor gamma in COS-7 cells co-expressing DR5-tk-CAT reporter; value range (0.8-2.4); assay type: cell-based; in short: as §2
[15] = Effective concentration against retinoic acid receptor alpha in COS-7 cells co-expressing DR5-tk-CAT reporter; value range (13.9-29.7); assay type: cell-based; in short: as §2
[16] = target: T1, Retinoic acid receptor beta; assay: Effective concentration against retinoic acid receptor beta in COS-7 cells co-expressing DR5-tk-CAT reporter; value range (6.1-9.8); assay type: cell-based; in short: as §2
[17] = Effective concentration against retinoic acid receptor gamma in COS-7 cells co-expressing DR5-tk-CAT reporter; value range (0.1-0.5); assay type: cell-based; in short: as §2
[18] = target: T1, Retinoic acid receptor beta; assay: Effective concentration against retinoic acid receptor beta in COS-7 cells co-expressing DR5-tk-CAT reporter; value range (3.9-7.2); assay type: cell-based; in short: as §2
[19] = Effective concentration against retinoic acid receptor alpha in COS-7 cells co-expressing DR5-tk-CAT reporter; value range (4.6-8.9); assay type: cell-based; in short: as §2

## C/C(=C\c1ccc(-c2ccc(O)c(C34CC5CC(CC(C5)C3)C4)c2)cc1)C(=O)O
IGROV-1 [1]
  IC50: 7.19 µM
NB-4
  IC50: 2.3 µM
[2]
  IC50: 10 µM

## O=C(O)/C=C/c1ccc(-c2ccc(O)c(C34CC5CC(CC(C5)C3)C4)c2)cc1 [ADAROTENE]
[3]
  EC50: 0.1 µM
[4]
  EC50: 0.2 µM
[5]
  EC50: 0.2 µM
NB-4
  IC50: 0.082 µM
[2]
  IC50: 0.4 µM
IGROV-1 [6]
  Apoptosis: 65%
[7]
  Apoptosis: 30%

## N#C/C=C/c1ccc(-c2ccc(O)c(C34CC5CC(CC(C5)C3)C4)c2)cc1
IGROV-1 [1]
  IC50: 8.3 µM
NB-4
  IC50: 14.3 µM
[2]
  IC50: 12.7 µM
IGROV-1 [6]
  Apoptosis: 2%

## OC/C=C/c1ccc(-c2ccc(O)c(C34CC5CC(CC(C5)C3)C4)c2)cc1
IGROV-1 [1]
  IC50: 10.8 µM
NB-4
  IC50: 9.1 µM
[2]
  IC50: 10.6 µM

## O=C(O)/C=C/c1ccc(-c2cc(O)cc(C34CC5CC(CC(C5)C3)C4)c2)cc1
IGROV-1 [1]
  IC50: 1.31 µM
NB-4
  IC50: 1.2 µM

## O=P(O)(O)/C=C/c1ccc(-c2ccc(O)c(C34CC5CC(CC(C5)C3)C4)c2)cc1
IGROV-1 [1]
  IC50: > 20 µM
NB-4
  IC50: > 200 µM
[2]
  IC50: > 20 µM

## COC(=O)/C=C/c1ccc(-c2ccc(O)c(C34CC5CC(CC(C5)C3)C4)c2)cc1
IGROV-1 [1]
  IC50: 0.61 µM
NB-4
  IC50: 18.2 µM
[2]
  IC50: 3.5 µM

## O=C(O)c1ccc(-c2ccc(O)c(C34CC5CC(CC(C5)C3)C4)c2)cc1
IGROV-1 [1]
  IC50: > 3 µM
NB-4
  IC50: 35.2 µM
[2]
  IC50: > 3 µM

## O=C(O)c1ccc2cc(-c3ccc(O)c(C45CC6CC(CC(C6)C4)C5)c3)ccc2c1 [O-DEMETHYLATED ADAPALENE]
NB-4
  IC50: 0.4 µM
[2]
  IC50: 0.62 µM
IGROV-1 [6]
  Apoptosis: 38%
[7]
  Apoptosis: 25%

## O=C(O)/C=C/c1ccc(-c2ccc(C34CC5CC(CC(C5)C3)C4)c(O)c2)cc1
IGROV-1 [1]
  IC50: 6.13 µM
NB-4
  IC50: > 10 µM
IGROV-1 [6]
  Apoptosis: 23%

## O=C(O)CCc1ccc(-c2ccc(O)c(C34CC5CC(CC(C5)C3)C4)c2)cc1
IGROV-1 [1]
  IC50: 48.4 µM
NB-4
  IC50: 63.6 µM
[2]
  IC50: 44.5 µM
IGROV-1 [6]
  Apoptosis: 26%

## O=C(O)/C(F)=C\c1ccc(-c2ccc(O)c(C34CC5CC(CC(C5)C3)C4)c2)cc1
IGROV-1 [1]
  IC50: > 3 µM
NB-4
  IC50: 22.4 µM
[2]
  IC50: > 3 µM

## O=C(O)/C=C/c1ccc(-c2ccc(O)c(Cl)c2)cc1
IGROV-1 [1]
  IC50: 26 µM

## O=C(O)/C=C/c1ccc(-c2ccc(O)c(-c3ccccc3)c2)cc1
[8]
  EC50: > 100 µM
[9]
  EC50: > 100 µM
[10]
  EC50: > 100 µM
IGROV-1 [1]
  IC50: 19 µM
NB-4
  IC50: 45.3 µM
[2]
  IC50: 12.5 µM
IGROV-1 [6]
  Apoptosis: 7%
[7]
  Apoptosis: 1%

## O=C(O)C#Cc1ccc(-c2ccc(O)c(C34CC5CC(CC(C5)C3)C4)c2)cc1
IGROV-1 [1]
  IC50: 1.15 µM
NB-4
  IC50: 1.2 µM
[2]
  IC50: 1.52 µM
IGROV-1 [6]
  Apoptosis: 52%

## O=Cc1cc(/C=C/C(=O)O)ccc1-c1ccc(O)c(C23CC4CC(CC(C4)C2)C3)c1
IGROV-1 [1]
  IC50: 1.28 µM
NB-4
  IC50: 1.05 µM
[2]
  IC50: 2.63 µM
IGROV-1 [6]
  Apoptosis: 44%

## CC(C)(C)c1cc(-c2ccc(/C=C/C(=O)O)cc2)ccc1O
IGROV-1 [1]
  IC50: 30 µM
NB-4
  IC50: 42.3 µM
[2]
  IC50: 30 µM

## CC1(c2cc(-c3ccc(/C=C/C(=O)O)cc3)ccc2O)CCCCCCCCCCC1
IGROV-1 [1]
  IC50: 3.57 µM

## Cc1cc(O)c(C23CC4CC(CC(C4)C2)C3)cc1-c1ccc(/C=C/C(=O)O)cc1
IGROV-1 [1]
  IC50: 1.14 µM
NB-4
  IC50: 1.7 µM
[2]
  IC50: 2.92 µM

## O=C(O)/C(F)=C/c1ccc(-c2ccc(O)c(C34CC5CC(CC(C5)C3)C4)c2)cc1
IGROV-1 [1]
  IC50: 0.37 µM
NB-4
  IC50: 0.081 µM
[2]
  IC50: 0.63 µM

## O=C(O)/C=C/c1ccc(-c2ccc(O)cc2)cc1
[8]
  EC50: > 100 µM
[9]
  EC50: > 100 µM
[10]
  EC50: > 100 µM
IGROV-1 [1]
  IC50: 89 µM
NB-4
  IC50: 78.7 µM
[2]
  IC50: 156 µM
IGROV-1 [6]
  Apoptosis: 3%
[7]
  Apoptosis: 1%

## O=C(O)C1CC1c1ccc(-c2ccc(O)c(C34CC5CC(CC(C5)C3)C4)c2)cc1 (stereo not given)
IGROV-1 [1]
  IC50: > 20 µM
NB-4
  IC50: 39.4 µM
[2]
  IC50: > 20 µM

## O=C(O)/C=C/c1ccc(-c2ccc(O)c(C34CC5CC(CC(C5)C3)C4)c2)c(Cl)c1
IGROV-1 [1]
  IC50: 0.58 µM
NB-4
  IC50: 0.2 µM
[2]
  IC50: 0.73 µM
IGROV-1 [6]
  Apoptosis: 74%

## CCOP(=O)(/C=C/c1ccc(-c2ccc(O)c(C34CC5CC(CC(C5)C3)C4)c2)cc1)OCC
IGROV-1 [1]
  IC50: 19.7 µM
NB-4
  IC50: 1.7 µM
[2]
  IC50: > 20 µM

## O=C(O)/C=C/c1ccc2c(ccc3cc(O)c(C45CC6CC(CC(C6)C4)C5)cc32)c1
IGROV-1 [1]
  IC50: 2.2 µM
NB-4
  IC50: 1.5 µM
[2]
  IC50: 2.1 µM

## Nc1ccccc1NC(=O)/C=C/c1ccc(-c2ccc(O)c(C34CC5CC(CC(C5)C3)C4)c2)cc1
[11]
  EC50: 0.9 µM
[12]
  EC50: 18.2 µM
[13]
  EC50: 17.6 µM
IGROV-1 [1]
  IC50: 2.1 µM
NB-4
  IC50: 1.8 µM
[2]
  IC50: 2 µM
IGROV-1 [6]
  Apoptosis: 8%

## C/C(=C\C(=O)O)c1ccc(-c2ccc(O)c(C34CC5CC(CC(C5)C3)C4)c2)cc1
IGROV-1 [1]
  IC50: 9.97 µM
NB-4
  IC50: 6.7 µM
[2]
  IC50: 16.6 µM
IGROV-1 [6]
  Apoptosis: 26%

## O=C(O)/C=C/c1ccc(-c2ccc(O)c(C34CC5CC(CC(C5)C3)C4)c2)cc1F
IGROV-1 [1]
  IC50: 0.2 µM
NB-4
  IC50: 0.17 µM
[2]
  IC50: 0.43 µM
IGROV-1 [6]
  Apoptosis: 47%

## O=C(/C=C/c1ccc(-c2ccc(O)c(C34CC5CC(CC(C5)C3)C4)c2)cc1)Nc1ccc(O)cc1
[14]
  EC50: 1.4 µM
[15]
  EC50: 20.3 µM
[16]
  EC50: 7.7 µM
IGROV-1 [1]
  IC50: 6.6 µM
NB-4
  IC50: 2 µM
[2]
  IC50: 10.5 µM
IGROV-1 [6]
  Apoptosis: 2%

## O=C(O)/C=C/c1ccc(-c2ccc(O)c(CC3CCCCC3)c2)cc1
[17]
  EC50: 0.2 µM
[18]
  EC50: 5.3 µM
[19]
  EC50: 6.4 µM
IGROV-1 [1]
  IC50: 2.58 µM
NB-4
  IC50: 2.2 µM
[2]
  IC50: 2.3 µM
IGROV-1 [6]
  Apoptosis: 25%
[7]
  Apoptosis: 9%

Reference: ChEMBL document CHEMBL1140337, “Synthesis and structure-activity relationships of a new series of retinoid-related biphenyl-4-ylacrylic acids endowed with antiproliferative and proapoptotic activity” (J Med Chem, 2005)
